In ChEMBL document CHEMBL5244249, “Discovery of tofacitinib derivatives as orally active antitumor agents based on the scaffold hybridization strategy” (Eur J Med Chem, 2020):
Active and inactive are the calls of the source. The rule behind the calls is not given here.

What was measured:
HGC-27 = assay: Antiproliferative activity against human HGC-27 cells assessed as inhibition of cell growth incubated for 72 hrs by MTT assay; type: functional, cell-based; details: HGC-27, 72 h
Procedure, shortened: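 Antiproliferative screen in gastric cancer lines MGC-803, HGC-27 and BGC-823 by MTT assay; IC50 reported as mean ± SD.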

MGC-803 [1] = assay: Induction of apoptosis in human MGC-803 cells assessed as cell rounding up at 5 to 10 uM incubated for 24 hrs by Hoechst 33342 staining based fluorescence microscopic analysis; type: functional; details: dose 5-10 µM
Procedure, shortened: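 MGC-803 cells exposed to 0, 5, 7.5 or 10 μM; cell morphology imaged and nuclear morphology examined by staining. Mean ± SD, three independent experiments.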

MGC-803 [2] = assay: Induction of apoptosis in human MGC-803 cells assessed as nuclear condensation at 5 to 10 uM incubated for 24 hrs by Hoechst 33342 staining based fluorescence microscopic analysis; type: functional, cell-based; details: dose 5-10 µM
Procedure, shortened: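 MGC-803 cells treated at 0, 5, 7.5 and 10 μM; cell morphology and nuclear morphology (fragmentation, condensation) examined by staining and imaging; three independent experiments, mean ± SD.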

MGC-803 [3] = assay: Induction of apoptosis in human MGC-803 cells assessed as viable cells at 5 uM incubated for 24 hrs by Annexin V-FITC/PI staining based flow cytometric analysis (reference value: 90.3 %); type: functional; details: read-out: Activity
MGC-803 [4] = assay: Induction of apoptosis in human MGC-803 cells assessed as viable cells at 7.5 uM incubated for 24 hrs by Annexin V-FITC/PI staining based flow cytometric analysis (reference value: 90.3 %); type: functional; details: read-out: Activity
MGC-803 [5] = assay: Induction of apoptosis in human MGC-803 cells assessed as early apoptotic cells at 7.5 uM incubated for 24 hrs by Annexin V-FITC/PI staining based flow cytometric analysis (reference value: 3.9 %); type: functional
MGC-803 [6] = assay: Induction of apoptosis in human MGC-803 cells assessed as viable cells at 10 uM incubated for 24 hrs by Annexin V-FITC/PI staining based flow cytometric analysis (reference value: 90.3 %); type: functional; details: read-out: Activity
MGC-803 [7] = assay: Induction of apoptosis in human MGC-803 cells assessed as necrotic cells at 10 uM incubated for 24 hrs by Annexin V-FITC/PI staining based flow cytometric analysis (reference value: 2.0 %); type: functional
MGC-803 [8] = assay: Induction of apoptosis in human MGC-803 cells assessed as late apoptotic cells at 5 uM incubated for 48 hrs by Annexin V-FITC/PI staining based flow cytometric analysis (reference value: 0.5 %); type: functional
MGC-803 [9] = assay: Induction of apoptosis in human MGC-803 cells assessed as early apoptotic cells at 7.5 uM incubated for 48 hrs by Annexin V-FITC/PI staining based flow cytometric analysis (reference value: 2.5 %); type: functional
MGC-803 [10] = assay: Induction of apoptosis in human MGC-803 cells assessed as late apoptotic cells at 7.5 uM incubated for 48 hrs by Annexin V-FITC/PI staining based flow cytometric analysis (reference value: 0.5 %); type: functional
MGC-803 [11] = assay: Induction of mitochondrial dysfunction in human MGC-803 cells assessed as increase in green fluorescence intensity at 5 uM incubated for 24 hrs by JC-1 staining based fluorescence microscopic analysis (reference value: 9.9%); type: functional
MGC-803 [12] = assay: Induction of mitochondrial dysfunction in human MGC-803 cells assessed as increase in green fluorescence intensity at 10 uM incubated for 24 hrs by JC-1 staining based fluorescence microscopic analysis (reference value: 9.9%); type: functional
MGC-803 [13] = assay: Induction of mitochondrial dysfunction in human MGC-803 cells assessed as increase in ratio of green to red fluorescence intensity incubated for 24 hrs by JC-1 staining based fluorescence microscopic analysis; type: functional, cell-based; details: dose 5-10 µM
MGC-803 [14] = assay: Induction of apoptosis in human MGC-803 cells assessed as decrease in Bcl-2 protein expression at 5 to 10 uM incubated for 24 hrs by Western blot analysis; type: functional, cell-based; details: dose 5-10 µM
Procedure, shortened: (§1)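 After 24 h exposure of MGC-803 cells, Bcl-2, Mcl-1, Bax and cytochrome c release assessed by Western blot with band quantitation; mean ± SD from three independent experiments.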

MGC-803 [15] = assay: Induction of apoptosis in human MGC-803 cells assessed as decrease in Mcl-1 protein expression at 5 to 10 uM incubated for 24 hrs by Western blot analysis; type: functional, cell-based; details: dose 5-10 µM; procedure, shortened: as §1
MGC-803 [16] = assay: Induction of mitochondrial dysfunction in human MGC-803 cells assessed as upregulation of cleaved caspase-3 expression at 5 to 10 uM incubated for 24 hrs by Western blot analysis; type: functional, cell-based; details: dose 5-10 µM
Procedure, shortened: (§2)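 Western blot of caspase 9, 3, 7, PARP and γH2A.X in MGC-803 lysates after 24 h exposure to 5, 7.5 or 10 μM; band quantitation; mean ± SD from three independent experiments.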

MGC-803 [17] = assay: Induction of mitochondrial dysfunction in human MGC-803 cells assessed as downregulation of procaspase-3 expression at 5 to 10 uM incubated for 24 hrs by Western blot analysis; type: functional, cell-based; details: dose 5-10 µM; procedure, shortened: as §2
[18] = Activation of MAPK pathway in human MGC-803 cells assessed as change in phosphorylated Erk1/2 expression at 5 to 10 uM incubated for 24 hrs by Western blot analysis; type: cell-based; details: dose 5-10 µM
[19] = Activation of MAPK pathway in human MGC-803 cells assessed as change in phosphorylated Erk5 expression at 5 to 10 uM incubated for 24 hrs by Western blot analysis; type: cell-based; details: dose 5-10 µM
[20] = Activation of MAPK pathway in human MGC-803 cells assessed as increase in phosphorylated JNK expression at 5 to 10 uM incubated for 24 hrs by Western blot analysis; type: cell-based; details: filed as activator, dose 5-10 µM
MGC-803 [21] = assay: Antitumor activity against human MGC-803 cells xenografted in SCID mouse assessed as decrease in average tumor volume at 12.5 to 25 mg/kg, IG administered for 21 days; type: functional, organism-based; details: dose 12.5-25 mg/kg, time 21.0 day
Procedure, shortened: (§3)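 MGC-803 cells implanted subcutaneously on the right side of SCID mice; dosed at 12.5 or 25 mg/kg in 0.5% CMC-Na (vehicle control) for 21 days. Body weight and tumor size recorded periodically; tumors excised and weighed at end. Means ± SD.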

MGC-803 [22] = assay: Antitumor activity against human MGC-803 cells xenografted in SCID mouse assessed as decrease in average tumor weight at 12.5 mg/kg, IG administered for 21 days relative to control; type: functional; parameters: scale not given: the % may be the effect or the level left; details: time 21 day; procedure, shortened: as §3
[23] = Toxicity in SCID mouse xenografted with human MGC-803 cells assessed as effect on heart at 12.5 to 25 mg/kg, IG administered for 21 days by H&E staining based histopathological analysis; type: organism-based; details: in vivo, po, 504 h, dose 12.5-25 mg/kg, time 21 day
Procedure, shortened: (§4)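 SCID mice bearing subcutaneous MGC-803 xenografts (right side) dosed with 12.5 or 25 mg/kg over 21 days, 0.5% CMC-Na vehicle as control; body weight and tumor size monitored periodically; major organs examined histopathologically at end; means ± SD.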

[24] = Toxicity in SCID mouse xenografted with human MGC-803 cells assessed as effect on spleen at 12.5 to 25 mg/kg, IG administered for 21 days by H&E staining based histopathological analysis; type: organism-based; details: in vivo, po, 504 h, dose 12.5-25 mg/kg, time 21 day; procedure, shortened: as §4
[25] = Toxicity in SCID mouse xenografted with human MGC-803 cells assessed as effect on lung at 12.5 to 25 mg/kg, IG administered for 21 days by H&E staining based histopathological analysis; type: organism-based; details: in vivo, po, 504 h, dose 12.5-25 mg/kg, time 21 day; procedure, shortened: as §4

For `Cc1cc(N2CC[C@@H](C)[C@@H](N(C)c3ncnc4[nH]ccc34)C2)n2nc(SCc3ccc(C(F)(F)F)cc3)nc2n1`, the IC50 (HGC-27) was 9.54 µM, the Activity (MGC-803 [1]) was “Active” and the Activity (MGC-803 [2]) was “Active”. The viability at 5 µM (MGC-803 [3]) was 81.7%, the viability at 7.5 µM (MGC-803 [4]) was 69.2% and the Activity (MGC-803 [5]) was 11.5%. The viability at 10 µM (MGC-803 [6]) was 57.1%, the Activity (MGC-803 [7]) was 2.2% and the Activity (MGC-803 [8]) was 17.2%. It also gave an Activity (MGC-803 [9]) of 8.8%, an Activity (MGC-803 [10]) of 67.5% and an Activity (MGC-803 [11]) of 27.7%. The Activity (MGC-803 [12]) was 49.1%, the Activity (MGC-803 [13]) was “Dose-Dependent Effect” and the Activity (MGC-803 [14]) was “Active”. For the same compound, the Activity (MGC-803 [15]) was “Active”, the Activity (MGC-803 [16]) was “Active” and the Activity (MGC-803 [17]) was “Active”. The Activity [18] was “inactive”, the Activity [19] was “inactive” and the Activity [20] was “Active”. The Activity (MGC-803 [21]) was “Active”, the Activity (MGC-803 [22]) was 56.8% and the Activity [23] was “Non-Toxic”. For the same compound, the Activity [24] was “Non-Toxic” and the Activity [25] was “Non-Toxic”.
